The record followed here is ChEMBL document CHEMBL2311436, “Synthesis of acylated glycoconjugates as templates to investigate in vitro biopharmaceutical properties” (Bioorg Med Chem Lett, 2013).

Structures are written as SMILES.

Data set [1] has as its system Liver microsomes. Description: In vitro intrinsic clearance in human liver microsomes assessed per milligram of protein in presence of NADPH. Format: ADME, Microsome. In a few lines:
(§1)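 Compounds were incubated with human liver microsomes, and mass spectrometry monitored parent loss and the appearance of mono-, di- and tri-acylated and fully deacylated hydrolysis products.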

Data set [2] concerns Liver microsomes. Put plainly: In vitro intrinsic clearance in human liver microsomes assessed per milligram. Format: ADME, Microsome. In outline:
as §1

The subject of another data set is Plasma. Put plainly: (§2) Degradation half life in human plasma. It is filed as ADME, cell-free. In a few lines: (§3)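 Compounds were incubated in human plasma at 37 °C, and ester hydrolysis was followed by mass spectrometry. Tri-, di- and mono-acylated intermediates and the fully deacylated product were tracked by their characteristic molecular weights.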
Another data set addresses Albumin (Homo sapiens, UniProt P02768). Description: Binding affinity to human serum albumin by chromatographic HSA binding assay. It is filed as ADME. The settings on record: isolated protein. In outline: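 Protein binding was estimated from retention time on an immobilized human serum albumin (HSA) HPLC column, correlated against standard compounds with known protein binding values. This was used in place of equilibrium dialysis or ultrafiltration because the esters may deacylate under those conditions.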

Data set [3] can be described thus: as §2. It is filed as ADME, cell-free. In a few lines:
as §3

Albumin, sequence (P02768 whole entry): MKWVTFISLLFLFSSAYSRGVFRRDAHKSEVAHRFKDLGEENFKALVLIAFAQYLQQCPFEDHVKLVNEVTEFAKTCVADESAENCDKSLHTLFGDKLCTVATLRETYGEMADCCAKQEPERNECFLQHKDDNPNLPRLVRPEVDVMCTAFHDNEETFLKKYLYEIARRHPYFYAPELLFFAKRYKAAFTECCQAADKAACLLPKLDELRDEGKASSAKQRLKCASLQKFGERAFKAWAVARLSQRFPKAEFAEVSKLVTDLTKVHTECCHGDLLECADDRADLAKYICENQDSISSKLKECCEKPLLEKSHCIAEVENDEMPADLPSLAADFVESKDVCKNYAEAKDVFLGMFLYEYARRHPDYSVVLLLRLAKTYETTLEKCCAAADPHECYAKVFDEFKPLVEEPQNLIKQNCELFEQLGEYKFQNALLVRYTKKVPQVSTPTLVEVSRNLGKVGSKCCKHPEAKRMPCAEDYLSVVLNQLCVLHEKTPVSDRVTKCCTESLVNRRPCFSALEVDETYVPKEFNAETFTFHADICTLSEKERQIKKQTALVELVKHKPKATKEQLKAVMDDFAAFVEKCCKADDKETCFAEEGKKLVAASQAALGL

With `CC(C)CC(=O)OC[C@H]1O[C@@H](n2cc(-c3ccccc3)nn2)[C@H](OC(=O)CC(C)C)[C@@H](OC(=O)CC(C)C)[C@@H]1OC(=O)CC(C)C`, the CLH in the data set on Liver microsomes [1] and with Liver microsomes [2] was less than 7 µL/min in each case. Also, the t1/2 result with Plasma is listed as “Stable”. The same compound returned an Activity on Albumin of less than 99%.

In the case of `CCCCC(=O)OC[C@H]1O[C@@H](n2cc(-c3ccccc3)nn2)[C@H](OC(=O)CCCC)[C@@H](OC(=O)CCCC)[C@@H]1OC(=O)CCCC`, the CLH with Liver microsomes [1] and in the data set on Liver microsomes [2] was less than 7 µL/min throughout. In the data set with Plasma, the t1/2 entry was “Stable”. For the same compound, the Activity on Albumin was less than 99%.

For `CCCC(=O)OC[C@H]1O[C@@H](n2cc(-c3ccccc3)nn2)[C@H](OC(=O)CCC)[C@@H](OC(=O)CCC)[C@@H]1OC(=O)CCC`, the CLH was determined as 69 µL/min with Liver microsomes [1] and 83 µL/min in the data set with Liver microsomes [2]. This compound showed a half-life in data set [3] of 555 min. This compound registered an Activity at Albumin of 96%.

On to `CC(=O)OC[C@H]1O[C@@H](n2cc(-c3ccccc3)nn2)[C@H](OC(C)=O)[C@@H](OC(C)=O)[C@@H]1OC(C)=O`, for which the CLH in the data set with Liver microsomes [1] stood at 397 µL/min; in the data set with Liver microsomes [2], 423 µL/min. Besides, in data set [3], the half-life came out at 55 min. On Albumin, this compound yielded an Activity of 59%.

On to `CCC(=O)OC[C@H]1O[C@@H](n2cc(-c3ccccc3)nn2)[C@H](OC(=O)CC)[C@@H](OC(=O)CC)[C@@H]1OC(=O)CC`, for which the CLH entry with Liver microsomes [1] and with Liver microsomes [2] was “ND(Unstable)” each time. For the same compound, the half-life in data set [3] was determined as 26 min. In addition, the Activity at Albumin came out at 88%.

In the case of `OC[C@H]1O[C@@H](n2cc(-c3ccccc3)nn2)[C@H](O)[C@@H](O)[C@@H]1O`, the CLH with Liver microsomes [1] and in the data set with Liver microsomes [2] was less than 7 µL/min in each case. Also, the t1/2 result with Plasma is listed as “Stable”. The Activity on Albumin worked out at 19%.
